Data reported in PubChem BioAssay AID463143 (The Scripps Research Institute Molecular Screening Center, 2010).
Activity calls are given as the source filed them.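 Rule for the calls: active = fold change in liver X receptor activation above 2; inactive = the rest.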

Biological target: Oxysterols receptor LXR-beta (Homo sapiens) (UniProt P55055)
Test: LXR activators, GAL4 reporter, late-stage follow-up, selectivity assay for RORA inverse agonist project, cell-based, luminescence, single concentration, powder samples (AID 463143)
Settings: HEK293T GAL4-LXR LBD luciferase reporter, 18-24 h; at 10 µM; active compounds read high
Summary of the method: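 System – HEK293T cells carrying GAL4-LXR ligand-binding-domain fusion plus UAS-luciferase reporter · Timing – 20 h compound exposure · Read-out – fold change versus DMSO vehicle · Technique – luminescence · Controls – DMSO vehicle wells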

Chain of Oxysterols receptor LXR-beta (Homo sapiens) (P55055 whole entry, looked up, the tested form may be a part): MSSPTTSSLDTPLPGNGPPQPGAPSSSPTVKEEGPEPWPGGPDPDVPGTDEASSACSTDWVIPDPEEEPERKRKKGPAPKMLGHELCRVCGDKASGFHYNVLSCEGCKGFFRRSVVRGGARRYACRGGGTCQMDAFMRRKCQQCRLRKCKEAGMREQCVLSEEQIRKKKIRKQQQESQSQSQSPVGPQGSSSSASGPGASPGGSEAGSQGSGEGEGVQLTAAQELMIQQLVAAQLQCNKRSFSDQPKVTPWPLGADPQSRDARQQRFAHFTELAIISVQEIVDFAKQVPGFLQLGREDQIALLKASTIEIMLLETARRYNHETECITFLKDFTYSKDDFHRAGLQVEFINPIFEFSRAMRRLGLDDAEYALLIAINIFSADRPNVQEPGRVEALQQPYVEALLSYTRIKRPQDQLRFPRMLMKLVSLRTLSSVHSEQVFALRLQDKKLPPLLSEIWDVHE

O=C(Nc1ccc(C(O)(C(F)(F)F)C(F)(F)F)cc1)c1ccc(Cl)cc1
fold change: 1.15 (inactive)

O=C(Nc1ccc(C(O)(C(F)(F)F)C(F)(F)F)cc1)c1c(F)cccc1F
fold change: 0.937 (inactive)

O=C(Nc1ccc(C(O)(C(F)(F)F)C(F)(F)F)cc1)c1ccc(F)cc1Cl
fold change: 1.04 (inactive)

O=C(Nc1ccc(C(O)(C(F)(F)F)C(F)(F)F)cc1)c1ccccc1C(F)(F)F
fold change: 0.958 (inactive)

O=S(=O)(Nc1ccc(C(O)(C(F)(F)F)C(F)(F)F)cc1)c1cccs1
fold change: 1.39 (inactive)

O=C(Nc1ccc(C(O)(C(F)(F)F)C(F)(F)F)cc1)c1ccc(F)cc1F
fold change: 1.39 (inactive)
